Results reported in ChEMBL document CHEMBL1146380, “Synthesis, antimicrobial activity, and QSAR studies of furan-3-carboxamides” (2007).
≈ marks a conversion by molar mass, not a printed value. Calls of active or inactive are those of the source. No cut-off for these calls is given here.

Legend:
Aspergillus terreus = assay: Antimicrobial activity against Aspergillus terreus isolate by broth microdilution method; type: functional
Escherichia coli = assay: Antimicrobial activity against Escherichia coli ATCC 25922 by broth microdilution method; type: functional
Summary of the method: (§1)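 Bacteria grown overnight on Mueller–Hinton agar. Colonies were suspended in saline to McFarland turbidity (about 10^8 cfu/mL), diluted 1:100 in saline, then 1:20 in Mueller–Hinton broth, giving 5 · 10^4 cfu/mL per well. DMSO-dissolved compound was tested in twofold dilutions from 320 to 1.25 at 35 °C for 24 h. MIC was the lowest concentration with no visible turbidity (M7-A4). Bactericidal concentration was read by subculturing clear wells on Mueller–Hinton agar.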

Pseudomonas aeruginosa = assay: Antimicrobial activity against Pseudomonas aeruginosa ATCC 27853 by broth microdilution method; type: functional; summary of the method: as §1
Rhizopus arrhizus = assay: Antimicrobial activity against Rhizopus oryzae isolate by broth microdilution method; type: functional
Fusarium solani = assay: Antimicrobial activity against Fusarium solani isolate by broth microdilution method; type: functional
Scedosporium boydii = assay: Antimicrobial activity against Pseudallescheria boydii isolate by broth microdilution method; type: functional
Candida albicans = assay: Antimicrobial activity against Candida albicans ATCC 44373 by broth microdilution method; type: functional
Summary of the method: (§2)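 Yeasts grown on potato dextrose agar. Inoculum was standardized by McFarland turbidity as for bacteria, into RPMI 1640 broth (M27-A2). DMSO-dissolved compound was tested in twofold dilutions from 320 to 1.25 at 35 °C for 24 h, in duplicate. MIC was the lowest concentration completely inhibiting visible growth. Fungicidal concentration was read by subculturing 20 µL from clear wells on Sabouraud dextrose agar at 35 °C.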

Aspergillus flavus = assay: Antimicrobial activity against Aspergillus flavus isolate by broth microdilution method; type: functional
Klebsiella pneumoniae = assay: Antimicrobial activity against Klebsiella pneumoniae ATCC 1003 by broth microdilution method; type: functional; details: for MBC: read-out: MFC; summary of the method: as §1
Sporothrix schenckii = assay: Antimicrobial activity against Sporothrix schenckii ATCC 1146 by broth microdilution method; type: functional
Saccharomyces cerevisiae = assay: Antimicrobial activity against Saccharomyces cerevisiae ATCC 2601 by broth microdilution method; type: functional
Summary of the method: (§3)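 Organism grown on potato dextrose agar, with turbidity-standardized inoculum in RPMI 1640 broth (M27-A2). DMSO-dissolved compound was tested in twofold dilutions from 320 to 1.25 at 35 °C, incubated up to 72 h, in duplicate. MIC was the lowest concentration with no visible growth. Cidal concentration was read by subculturing 20 µL from clear wells on Sabouraud dextrose agar, incubated for the same period.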

Candida dubliniensis = assay: Antimicrobial activity against Candida dubliniensis CBS 7987 by broth microdilution method; type: functional; summary of the method: as §2
[1] = test system: Cryptococcus deneoformans; assay: Antimicrobial activity against Cryptococcus neoformans var.neoformans serotype D ATCC 28952 by broth microdilution method; type: functional; summary of the method: as §3
Staphylococcus aureus = assay: Antimicrobial activity against Staphylococcus aureus ATCC 25923 by broth microdilution method; type: functional; details: for MBC: read-out: MFC; summary of the method: as §1
Aspergillus fumigatus = assay: Antimicrobial activity against Aspergillus fumigatus isolate by broth microdilution method; type: functional
[2] = (§4) Antimicrobial activity against Salmonella setubal ATCC 19196 by broth microdilution method; type: functional, Salmonella enterica subsp. enterica serovar Setubal; details: Salmonella enterica; summary of the method: as §1
Prototheca zopfii = assay: Antimicrobial activity against Prototheca zopfii by broth microdilution method; type: functional; summary of the method: as §3
Nakaseomyces glabratus = assay: Antimicrobial activity against Candida glabrata […] by broth microdilution method; type: functional; summary of the method: as §2
Aspergillus niger = assay: Antimicrobial activity against Aspergillus niger isolate by broth microdilution method; type: functional
[3] = test system: Salmonella enterica subsp. enterica serovar Setubal; assay: as §4; type: functional; summary of the method: as §1

Row | SMILES | MIC (Aspergillus terreus) [µg/mL] | MIC (Escherichia coli) [µg/mL] | MBC (Pseudomonas aeruginosa) [µg/mL] | MIC (Pseudomonas aeruginosa) [µg/mL] | MIC (Rhizopus arrhizus) [µg/mL] | MIC (Fusarium solani) | MIC (Scedosporium boydii) [µg/mL] | MFC (Candida albicans) [µg/mL] | MIC (Candida albicans) [µg/mL] | Activity (Aspergillus flavus) | MIC (Klebsiella pneumoniae) [µg/mL] | MIC (Sporothrix schenckii) [µg/mL] | MIC (Saccharomyces cerevisiae) [µg/mL] | MIC (Candida dubliniensis) [µg/mL] | MIC [1] [µg/mL] | MIC (Staphylococcus aureus) [µg/mL] | MIC (Aspergillus fumigatus) [µg/mL] | MIC (Prototheca zopfii) [µg/mL] | MIC (Nakaseomyces glabratus) [µg/mL] | MIC (Aspergillus niger) [µg/mL] | further results
1 | O=C(Nc1ccccc1O)c1ccoc1 | 320 (≈ 1570 µM) | 160 (≈ 787 µM) | 160 (≈ 787 µM) | 10 (≈ 49.2 µM) | 320 (≈ 1570 µM) | 320 µg/mL (≈ 1570 µM) | 160 (≈ 787 µM) | 320 (≈ 1570 µM) | 160 (≈ 787 µM) | inactive | 20 (≈ 98.4 µM) | 320 (≈ 1570 µM) | 160 (≈ 787 µM) | 80 (≈ 394 µM) | 5 (≈ 24.6 µM) | 20 (≈ 98.4 µM) | 160 (≈ 787 µM) | 40 (≈ 197 µM) | 160 (≈ 787 µM) | 320 (≈ 1570 µM) | Activity (Aspergillus terreus): inactive; MBC (Escherichia coli): 320 µg/mL (≈ 1570 µM); MFC (Rhizopus arrhizus): 320 µg/mL (≈ 1570 µM); Activity (Fusarium solani): inactive; MFC (Scedosporium boydii): 160 µg/mL (≈ 787 µM); MIC (Aspergillus flavus): 320 µg/mL (≈ 1570 µM); MBC (Klebsiella pneumoniae): 320 µg/mL (≈ 1570 µM); MFC (Sporothrix schenckii): 320 µg/mL (≈ 1570 µM); MFC (Saccharomyces cerevisiae): 160 µg/mL (≈ 787 µM); MFC (Candida dubliniensis): 160 µg/mL (≈ 787 µM); MFC [1]: 20 µg/mL (≈ 98.4 µM); MBC (Staphylococcus aureus): 320 µg/mL (≈ 1570 µM); MFC (Aspergillus fumigatus): 320 µg/mL (≈ 1570 µM); MBC [2]: 320 µg/mL (≈ 1570 µM); MIC [2]: 160 µg/mL (≈ 787 µM); MFC (Prototheca zopfii): 80 µg/mL (≈ 394 µM); MFC (Nakaseomyces glabratus): 160 µg/mL (≈ 787 µM); MFC (Aspergillus niger): 320 µg/mL (≈ 1570 µM)
2 | CN(C)c1ccc(CNC(=O)c2ccoc2)cc1 |  | 160 (≈ 655 µM) | 160 (≈ 655 µM) | 160 (≈ 655 µM) | 320 (≈ 1310 µM) | inactive | 40 (≈ 164 µM) | 160 (≈ 655 µM) | 80 (≈ 327 µM) | inactive | 160 (≈ 655 µM) | 320 (≈ 1310 µM) | 160 (≈ 655 µM) | 80 (≈ 327 µM) | 160 (≈ 655 µM) | 80 (≈ 327 µM) | 320 (≈ 1310 µM) | 320 (≈ 1310 µM) | 80 (≈ 327 µM) | 320 (≈ 1310 µM) | Activity (Aspergillus terreus): inactive; Activity (Escherichia coli): inactive; Activity (Rhizopus arrhizus): inactive; MFC (Scedosporium boydii): 320 µg/mL (≈ 1310 µM); MIC (Aspergillus flavus): 320 µg/mL (≈ 1310 µM); MBC (Klebsiella pneumoniae): 160 µg/mL (≈ 655 µM); Activity (Sporothrix schenckii): inactive; Activity (Saccharomyces cerevisiae): inactive; MFC (Candida dubliniensis): 160 µg/mL (≈ 655 µM); MFC [1]: 320 µg/mL (≈ 1310 µM); MBC (Staphylococcus aureus): 80 µg/mL (≈ 327 µM); Activity (Aspergillus fumigatus): inactive; MBC [2]: 320 µg/mL (≈ 1310 µM); MIC [2]: 320 µg/mL (≈ 1310 µM); Activity (Prototheca zopfii): inactive; MFC (Nakaseomyces glabratus): 160 µg/mL (≈ 655 µM); Activity (Aspergillus niger): inactive
3 | OC(Cn1cncn1)(Cn1cncn1)c1ccc(F)cc1F [FLUCONAZOLE] |  |  |  |  |  |  |  |  | 4 (≈ 13.1 µM) |  |  |  | 1 (≈ 3.27 µM) | 2 (≈ 6.53 µM) | 2 (≈ 6.53 µM) |  |  |  | 8 (≈ 26.1 µM) |  | 
4 | C[C@@H](O)[C@H]1C(=O)N2C(C(=O)O)=C(SCCNC=N)C[C@H]12 [IMIPENEM ANHYDROUS] |  | 0.06 (≈ 0.2 µM) |  | 2 (≈ 6.68 µM) |  |  |  |  |  |  | < 4 |  |  |  |  | 0.06 (≈ 0.2 µM) |  |  |  |  | MIC [2]: < 4 µg/mL
5 | O=C(Nn1cnnc1)c1ccoc1 | 320 (≈ 1800 µM) | 160 (≈ 898 µM) | 160 (≈ 898 µM) | 40 (≈ 225 µM) | 320 (≈ 1800 µM) | 320 µg/mL (≈ 1800 µM) |  | 40 (≈ 225 µM) | 40 (≈ 225 µM) | inactive | 320 (≈ 1800 µM) | 320 (≈ 1800 µM) | 80 (≈ 449 µM) | 40 (≈ 225 µM) | 10 (≈ 56.1 µM) | 320 (≈ 1800 µM) | 320 (≈ 1800 µM) | 80 (≈ 449 µM) | 40 (≈ 225 µM) | 320 (≈ 1800 µM) | MFC (Aspergillus terreus): 320 µg/mL (≈ 1800 µM); MBC (Escherichia coli): 320 µg/mL (≈ 1800 µM); Activity (Rhizopus arrhizus): inactive; Activity (Fusarium solani): inactive; Activity (Scedosporium boydii): inactive; Activity (Klebsiella pneumoniae): inactive; Activity (Sporothrix schenckii): inactive; MFC (Saccharomyces cerevisiae): 160 µg/mL (≈ 898 µM); MFC (Candida dubliniensis): 40 µg/mL (≈ 225 µM); MFC [1]: 40 µg/mL (≈ 225 µM); MBC (Staphylococcus aureus): 320 µg/mL (≈ 1800 µM); MFC (Aspergillus fumigatus): 320 µg/mL (≈ 1800 µM); MBC [2]: 320 µg/mL (≈ 1800 µM); MIC [2]: 160 µg/mL (≈ 898 µM); MFC (Prototheca zopfii): 320 µg/mL (≈ 1800 µM); MFC (Nakaseomyces glabratus): 80 µg/mL (≈ 449 µM)
6 | C[C@@H]1[C@H](O)[C@@H](C)/C=C/C=C/C=C/C=C/C=C/C=C/C=C/[C@H](O[C@@H]2O[C@H](C)[C@@H](O)[C@H](N)[C@@H]2O)C[C@@H]2O[C@](O)(C[C@@H](O)C[C@@H](O)[C@H](O)CC[C@@H](O)C[C@@H](O)CC(=O)O[C@H]1C)C[C@H](O)[C@H]2C(=O)O [AMPHOTERICIN B] | 2 (≈ 2.16 µM) |  |  |  | 1 (≈ 1.08 µM) | 1 µg/mL (≈ 1.08 µM) | 4 (≈ 4.33 µM) |  |  |  |  | 0.5 (≈ 0.541 µM) |  |  |  |  | 1 (≈ 1.08 µM) | 0.5 (≈ 0.541 µM) |  | 1 (≈ 1.08 µM) | MIC (Aspergillus flavus): 1 µg/mL (≈ 1.08 µM)
7 | O=C(NCCCO)c1ccoc1 | 320 (≈ 1890 µM) |  | 160 (≈ 946 µM) | 160 (≈ 946 µM) | 320 (≈ 1890 µM) | 320 µg/mL (≈ 1890 µM) | 320 (≈ 1890 µM) | 160 (≈ 946 µM) | 80 (≈ 473 µM) | inactive | 320 (≈ 1890 µM) | 320 (≈ 1890 µM) | 320 (≈ 1890 µM) | 160 (≈ 946 µM) | 40 (≈ 236 µM) | 160 (≈ 946 µM) | 320 (≈ 1890 µM) | 160 (≈ 946 µM) | 160 (≈ 946 µM) | 320 (≈ 1890 µM) | MFC (Aspergillus terreus): 320 µg/mL (≈ 1890 µM); Activity (Escherichia coli): inactive; MFC (Rhizopus arrhizus): 320 µg/mL (≈ 1890 µM); MFC (Fusarium solani): 320 µg/mL (≈ 1890 µM); MFC (Scedosporium boydii): 320 µg/mL (≈ 1890 µM); Activity (Klebsiella pneumoniae): inactive; MFC (Sporothrix schenckii): 320 µg/mL (≈ 1890 µM); Activity (Saccharomyces cerevisiae): inactive; MFC (Candida dubliniensis): 160 µg/mL (≈ 946 µM); MFC [1]: 80 µg/mL (≈ 473 µM); MBC (Staphylococcus aureus): 320 µg/mL (≈ 1890 µM); Activity (Aspergillus fumigatus): inactive; Activity [3]: inactive; MFC (Prototheca zopfii): 160 µg/mL (≈ 946 µM); MFC (Nakaseomyces glabratus): 160 µg/mL (≈ 946 µM); Activity (Aspergillus niger): inactive
